Active and inactive are the calls of the source. No cut-off for these calls is given here.
Experiments:
Solanum lycopersicum = test: Phytotoxicity against Solanum lycopersicum (tomato) leaves; type: organism-based; settings: in vivo
Medicago sativa = test: Phytotoxicity against Medicago sativa (alfalfa) assessed as seed germination; type: organism-based; settings: in vivo
Pythium aphanidermatum = test: Antifungal activity against Pythium aphanidermatum assessed as radial growth inhibition at 10 to 100 uM; type: functional, organism-based
Outline: (§1)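 Initial screen on PDA plates (10 mL) amended with 10 or 100 μM compound, added from DMSO stocks (DMSO not exceeding 0.001% v/v) to warm (50 °C) sterile medium before pouring. Radial growth was compared with growth on unamended medium. Error bars are standard deviation.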

Rhizoctonia solani = test: Antifungal activity against Rhizoctonia solani assessed as radial growth inhibition at 10 to 100 uM; type: functional, organism-based; outline: as §1
Alternaria alternata = test: Antifungal activity against Alternaria alternata assessed as radial growth inhibition at 100 uM; type: functional; settings: read-out: GI; outline: as §1
Botrytis cinerea [1] = test: Antifungal activity against Botryotinia fuckeliana isolate Bcl16 assessed as radial growth inhibition at 10 to 100 uM; type: functional, organism-based; outline: as §1
Neurospora crassa = test: Antifungal activity against Neurospora crassa strain 74-OR23-1A assessed as radial growth inhibition at 100 uM; type: functional, organism-based; outline: as §1
Botrytis cinerea [2] = test: Antifungal activity against Botryotinia fuckeliana isolate Bcl16 assessed as radial growth inhibition during advanced test phase at 10 to 50 uM at 22 degC measured after 48 hr; type: functional, organism-based
Outline: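 B. cinerea isolate BcI16 was grown on PDA amended with compound across 0-50 μM, added from DMSO stock (≤0.001% v/v final) to 50 °C medium. Plates were incubated at 22 °C for 48 h, then radial growth was measured against unamended controls.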

Sclerotinia sclerotiorum = test: Antifungal activity against Sclerotinia sclerotiorum isolate 1980 assessed as radial growth inhibition during advanced test phase at 10 to 50 uM at 17 degC measured after 48 hr; type: functional, organism-based
Outline: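 S. sclerotiorum isolate 1980 was grown on PDA amended with compound across 0-50 μM, added from DMSO stock (≤0.001% v/v final) to 50 °C medium. Plates were incubated at 17 °C for 48 h, then radial growth was measured against unamended controls.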

Penicillium digitatum = test: Antifungal activity against Penicillium digitatum assessed as radial growth inhibition at 100 uM; type: functional; settings: read-out: GI; outline: as §1

**Q.** What does the source list for N/C(=C\C(=O)c1ccc2ccccc2c1)C(F)(F)F?
**A.** Activity (Solanum lycopersicum): Non-toxic; Activity (Medicago sativa): Non-toxic; growth inhibition (GI) (Pythium aphanidermatum): Active; growth inhibition (GI) (Rhizoctonia solani): Active; inhibition of growth at 100 µM (Alternaria alternata): ≤ 50%; growth inhibition (GI) (Botrytis cinerea [1]): Active

**Q.** With N#Cc1ccc(C(=O)/C=C(\N)C(F)(F)F)cc1 as the compound, how does the Activity (Solanum lycopersicum) read?
**A.** Non-toxic

**Q.** What about the Activity (Medicago sativa) of the same compound?
**A.** Non-toxic

**Q.** And the “growth inhibition (GI)” value (Pythium aphanidermatum)?
**A.** Active

**Q.** What about the “growth inhibition (GI)” value (Rhizoctonia solani) of the same compound?
**A.** Active

**Q.** What about the inhibition of growth at 100 µM (Alternaria alternata) of the same compound?
**A.** ≤ 50%

**Q.** And the “growth inhibition (GI)” value (Botrytis cinerea [1])?
**A.** Active

**Q.** Which results are given for CC(C)(C)OC(=O)Nc1ccc(C(=O)/C=C(\N)C(F)(F)F)cc1?
**A.** Activity (Solanum lycopersicum): Non-toxic; Activity (Medicago sativa): Non-toxic; growth inhibition (GI) (Pythium aphanidermatum): Active; growth inhibition (GI) (Rhizoctonia solani): Active; inhibition of growth at 100 µM (Alternaria alternata): ≤ 50%; growth inhibition (GI) (Botrytis cinerea [1]): Active

**Q.** Which results are given for N/C(=C\C(=O)c1ccc(F)cc1)C(F)(F)F?
**A.** Activity (Solanum lycopersicum): Non-toxic; Activity (Medicago sativa): Non-toxic; growth inhibition (GI) (Pythium aphanidermatum): Active; growth inhibition (GI) (Neurospora crassa): Active; growth inhibition (GI) (Rhizoctonia solani): Active; inhibition of growth at 100 µM (Alternaria alternata): ≤ 50%; growth inhibition (GI) (Botrytis cinerea [1]): Active

**Q.** How did the Activity (Solanum lycopersicum) turn out when N/C(=C\C(=O)c1ccc(O)cc1)C(F)(F)F was run?
**A.** Non-toxic

**Q.** What about the Activity (Medicago sativa) of the same compound?
**A.** Non-toxic

**Q.** And the “growth inhibition (GI)” value (Botrytis cinerea [2])?
**A.** Active

**Q.** What about the “growth inhibition (GI)” value (Pythium aphanidermatum) of the same compound?
**A.** Active

**Q.** And the “growth inhibition (GI)” value (Rhizoctonia solani)?
**A.** Active

**Q.** What about the inhibition of growth at 100 µM (Alternaria alternata) of the same compound?
**A.** ≤ 50%

**Q.** What about the “growth inhibition (GI)” value (Botrytis cinerea [1]) of the same compound?
**A.** Active

**Q.** Which results are given for N/C(=C\C(=O)c1ccc(Cl)cc1)C(F)(F)C(F)(F)F?
**A.** Activity (Solanum lycopersicum): Non-toxic; Activity (Medicago sativa): Non-toxic; growth inhibition (GI) (Sclerotinia sclerotiorum): Active; growth inhibition (GI) (Botrytis cinerea [2]): Active; growth inhibition (GI) (Pythium aphanidermatum): Active; growth inhibition (GI) (Rhizoctonia solani): Active; inhibition of growth at 100 µM (Alternaria alternata): ≤ 50%; growth inhibition (GI) (Botrytis cinerea [1]): Active

**Q.** N/C(=C\C(=O)c1cccc(Br)c1)C(F)(F)F was tested. Which Activity (Solanum lycopersicum) did it give?
**A.** Non-toxic

**Q.** What about the Activity (Medicago sativa) of the same compound?
**A.** Non-toxic

**Q.** What about the “growth inhibition (GI)” value (Botrytis cinerea [2]) of the same compound?
**A.** Active

**Q.** What about the “growth inhibition (GI)” value (Pythium aphanidermatum) of the same compound?
**A.** Active

**Q.** And the “growth inhibition (GI)” value (Neurospora crassa)?
**A.** Active

**Q.** And the “growth inhibition (GI)” value (Rhizoctonia solani)?
**A.** Active

**Q.** And the inhibition of growth at 100 µM (Alternaria alternata)?
**A.** ≤ 50%

**Q.** And the “growth inhibition (GI)” value (Botrytis cinerea [1])?
**A.** Active

**Q.** Which results are given for CC/C(C(=O)c1ccc(Cl)cc1)=C(/N)C(F)(F)F?
**A.** Activity (Solanum lycopersicum): Non-toxic; Activity (Medicago sativa): Non-toxic; growth inhibition (GI) (Pythium aphanidermatum): Active; growth inhibition (GI) (Rhizoctonia solani): Active; inhibition of growth at 100 µM (Alternaria alternata): ≤ 50%; growth inhibition (GI) (Botrytis cinerea [1]): Active

**Q.** What does the source list for N/C(=C\C(=O)c1ccc(Cl)cc1)C(F)(F)F?
**A.** Activity (Solanum lycopersicum): Non-toxic; Activity (Medicago sativa): Non-toxic; growth inhibition (GI) (Botrytis cinerea [2]): Active; growth inhibition (GI) (Pythium aphanidermatum): Active; growth inhibition (GI) (Neurospora crassa): Active; growth inhibition (GI) (Rhizoctonia solani): Active; inhibition of growth at 100 µM (Alternaria alternata): ≤ 50%; inhibition of growth at 100 µM (Penicillium digitatum): > 50%; growth inhibition (GI) (Botrytis cinerea [1]): Active

**Q.** With CC(=O)c1ccc(O)cc1 [4-HYDROXYACETOPHENONE] as the compound, how does the Activity (Solanum lycopersicum) read?
**A.** Non-toxic

**Q.** What about the Activity (Medicago sativa) of the same compound?
**A.** Non-toxic

**Q.** And the “growth inhibition (GI)” value (Sclerotinia sclerotiorum)?
**A.** Active

**Q.** And the “growth inhibition (GI)” value (Botrytis cinerea [2])?
**A.** Active

**Q.** What about the “growth inhibition (GI)” value (Pythium aphanidermatum) of the same compound?
**A.** Active

**Q.** What about the “growth inhibition (GI)” value (Rhizoctonia solani) of the same compound?
**A.** Active

**Q.** And the inhibition of growth at 100 µM (Alternaria alternata)?
**A.** ≤ 50%

**Q.** And the “growth inhibition (GI)” value (Botrytis cinerea [1])?
**A.** Active

Reference: ChEMBL document CHEMBL3046504, “Synthesis and antifungal activity of beta-trifluoroalkyl aminovinyl ketone derivatives” (J Agric Food Chem, 2009)
